Holding throughout (format): cell-based
In data set [1] the target is T1, Retinoic acid receptor RXR-alpha (Homo sapiens, UniProt P19793).
T1 sequence (P19793 whole entry): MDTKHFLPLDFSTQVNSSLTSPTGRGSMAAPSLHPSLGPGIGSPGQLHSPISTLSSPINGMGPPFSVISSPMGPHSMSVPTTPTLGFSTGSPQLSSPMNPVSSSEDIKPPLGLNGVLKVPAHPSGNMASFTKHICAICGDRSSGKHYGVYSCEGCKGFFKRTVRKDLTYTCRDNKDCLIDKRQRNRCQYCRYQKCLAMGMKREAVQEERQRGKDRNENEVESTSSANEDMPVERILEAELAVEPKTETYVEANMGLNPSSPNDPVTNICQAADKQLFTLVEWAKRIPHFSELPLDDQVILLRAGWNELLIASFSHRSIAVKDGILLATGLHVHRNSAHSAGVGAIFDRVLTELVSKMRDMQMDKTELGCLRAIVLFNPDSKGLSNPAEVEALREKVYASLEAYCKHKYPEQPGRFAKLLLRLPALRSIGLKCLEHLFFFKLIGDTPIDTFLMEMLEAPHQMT
The data set can be described thus: Transactivation of human Gal4-fused RXRalpha LBD expressed in HEK293T cells after 12 to 14 hrs by dual-glo luciferase assay. The method in brief: (§1)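 Gal4-hybrid reporter gene assay in HEK293T cells with the RXRα, RXRβ or RXRγ construct. Dose–response curves give EC50 and fold activation as mean ± SEM from n ≥ 4 independent experiments in duplicate.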

Data set [2] deals with T2, Retinoic acid receptor RXR-alpha (Homo sapiens) (UniProt P19793).
T2 sequence (whole entry): T1 sequence (P19793 whole entry)
The data set can be described thus: Transactivation of human Gal4-fused RXRalpha LBD expressed in HEK293T cells after 12 to 14 hrs by dual-glo luciferase assay relative to bexarotene.

In data set [3] the target is T3, Retinoic acid receptor RXR-beta (Homo sapiens, UniProt P28702).
T3 sequence (P28702 whole entry): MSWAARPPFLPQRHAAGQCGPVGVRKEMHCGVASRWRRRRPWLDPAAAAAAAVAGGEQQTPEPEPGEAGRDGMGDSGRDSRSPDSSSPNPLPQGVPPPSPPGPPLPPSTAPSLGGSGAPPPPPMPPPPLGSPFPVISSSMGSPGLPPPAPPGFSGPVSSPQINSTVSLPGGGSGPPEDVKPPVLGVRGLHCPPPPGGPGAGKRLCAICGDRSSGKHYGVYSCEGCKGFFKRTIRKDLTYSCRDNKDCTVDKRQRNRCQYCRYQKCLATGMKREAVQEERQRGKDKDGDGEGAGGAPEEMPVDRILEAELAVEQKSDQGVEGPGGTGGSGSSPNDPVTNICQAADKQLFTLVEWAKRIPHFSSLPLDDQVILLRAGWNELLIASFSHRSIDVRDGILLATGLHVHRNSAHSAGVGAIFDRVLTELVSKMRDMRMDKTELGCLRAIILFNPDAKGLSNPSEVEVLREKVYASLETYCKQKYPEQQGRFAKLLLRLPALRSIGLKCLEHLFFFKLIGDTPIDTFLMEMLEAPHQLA
The data set can be described thus: Transactivation of human Gal4-fused RXRbeta LBD expressed in HEK293T cells after 12 to 14 hrs by dual-glo luciferase assay. The gist of the method: as §1

The target in data set [4] is T4, Retinoic acid receptor RXR-beta (Homo sapiens) (UniProt P28702).
T4 sequence (whole entry): T3 sequence (P28702 whole entry)
The data set can be described thus: Transactivation of human Gal4-fused RXRbeta LBD expressed in HEK293T cells after 12 to 14 hrs by dual-glo luciferase assay relative to bexarotene.

For data set [5], the target named is T5, Retinoic acid receptor RXR-gamma (Homo sapiens, UniProt P48443).
T5 sequence (P48443 whole entry): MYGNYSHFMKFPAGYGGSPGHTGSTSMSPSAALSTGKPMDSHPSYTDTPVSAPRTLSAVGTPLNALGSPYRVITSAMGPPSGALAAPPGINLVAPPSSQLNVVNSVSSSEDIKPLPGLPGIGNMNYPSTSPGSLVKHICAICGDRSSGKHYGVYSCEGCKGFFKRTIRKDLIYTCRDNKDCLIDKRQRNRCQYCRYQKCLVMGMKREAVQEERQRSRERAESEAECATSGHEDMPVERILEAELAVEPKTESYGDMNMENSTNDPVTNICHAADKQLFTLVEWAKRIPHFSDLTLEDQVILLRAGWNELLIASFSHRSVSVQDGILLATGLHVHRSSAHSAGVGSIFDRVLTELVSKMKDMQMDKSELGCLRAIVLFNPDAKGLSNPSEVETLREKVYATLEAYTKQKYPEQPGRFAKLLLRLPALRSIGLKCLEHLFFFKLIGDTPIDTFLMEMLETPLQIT
The data set can be described thus: Transactivation of human Gal4-fused RXRgamma LBD expressed in HEK293T cells after 12 to 14 hrs by dual-glo luciferase assay. The method in brief:
as §1

Data set [6] addresses T6, Retinoic acid receptor RXR-gamma (Homo sapiens) (UniProt P48443).
T6 sequence (whole entry): T5 sequence (P48443 whole entry)
The data set can be described thus: Transactivation of human Gal4-fused RXRgamma LBD expressed in HEK293T cells after 12 to 14 hrs by dual-glo luciferase assay relative to bexarotene.

The target of data set [7] is T2, Retinoic acid receptor RXR-alpha (Homo sapiens). The data set can be described thus: Transactivation of human Gal4-fused RXRalpha LBD expressed in HEK293T cells at 50 uM after 12 to 14 hrs by dual-glo luciferase assay.
Data set [8] deals with T4, Retinoic acid receptor RXR-beta (Homo sapiens). The data set can be described thus: Transactivation of human Gal4-fused RXRbeta LBD expressed in HEK293T cells at 50 uM after 12 to 14 hrs by dual-glo luciferase assay.
In data set [9] the target is T6, Retinoic acid receptor RXR-gamma (Homo sapiens). The data set can be described thus: Transactivation of human Gal4-fused RXRgamma LBD expressed in HEK293T cells at 50 uM after 12 to 14 hrs by dual-glo luciferase assay.
Data set [10] concerns the target T2, Retinoic acid receptor RXR-alpha (Homo sapiens). The data set can be described thus: Transactivation of human Gal4-fused RXRalpha LBD expressed in HEK293T cells at 30 uM after 12 to 14 hrs by dual-glo luciferase assay. The method in brief: (§2)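 Single-concentration selectivity profiling in Gal4-hybrid reporter gene assays in HEK293T cells. Each nuclear receptor construct (RAR, PPAR, LXR, FXR, CAR, VDR, PXR, RXR) was tested at 30 μM.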

The target in data set [11] is T7, Peroxisome proliferator-activated receptor gamma (Homo sapiens) (UniProt P37231).
T7 sequence (whole entry): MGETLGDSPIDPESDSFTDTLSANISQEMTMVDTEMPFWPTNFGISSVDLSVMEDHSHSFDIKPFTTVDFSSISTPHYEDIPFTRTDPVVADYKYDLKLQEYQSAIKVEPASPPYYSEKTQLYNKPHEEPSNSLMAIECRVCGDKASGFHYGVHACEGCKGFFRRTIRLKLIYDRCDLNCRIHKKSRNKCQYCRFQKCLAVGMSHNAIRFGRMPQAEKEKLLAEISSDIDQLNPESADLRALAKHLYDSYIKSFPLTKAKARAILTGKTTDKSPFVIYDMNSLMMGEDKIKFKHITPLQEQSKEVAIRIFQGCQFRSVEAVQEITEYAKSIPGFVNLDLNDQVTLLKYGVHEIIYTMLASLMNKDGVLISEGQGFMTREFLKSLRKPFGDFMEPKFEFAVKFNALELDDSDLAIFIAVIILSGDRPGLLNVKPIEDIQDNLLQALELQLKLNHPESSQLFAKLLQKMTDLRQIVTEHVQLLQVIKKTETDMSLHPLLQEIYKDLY
The data set can be described thus: Transactivation of human Gal4-fused PPARgamma LBD expressed in HEK293T cells at 30 uM after 12 to 14 hrs by dual-glo luciferase assay. The gist of the method: as §2

The next data set has as its system HepG2. The data set can be described thus: Cytotoxicity against human HepG2 cells assessed as reduction in cell viability up to 100 uM after 48 hrs by WST1 assay. The settings on record: hepg2, 48 h.
Data set [12] deals with T8, Retinoid X receptor (Homo sapiens) (UniProt P28702+P48443+P19793). The data set can be described thus: Transactivation of RXR in human HepG2 cells assessed as induction of ABCA1 mRNA expression at 30 uM after 8 hrs by qRT-PCR analysis. The gist of the method: (§3)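 HepG2 cells were treated and ABCA1 or ApoE mRNA levels measured. Results are given as mean fold induction versus 0.1% DMSO vehicle ± SEM, n = 3. Significance was set at p < 0.05, 0.01 or 0.001.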
On the technique in general: Real-time PCR tracks product formation cycle by cycle.

Data set [13] has as its target T8, Retinoid X receptor (Homo sapiens). The data set can be described thus: Transactivation of RXR in human HepG2 cells assessed as induction of apoE mRNA expression at 30 uM after 8 hrs by qRT-PCR analysis. The gist of the method: as §3
For data set [14] the target is unchanged. The data set can be described thus: Transactivation of RXR in human HepG2 cells assessed as induction of ABCA1 mRNA expression at 10 uM after 8 hrs by qRT-PCR analysis. The gist of the method: as §3
Data set [15] shares this target. The data set can be described thus: Transactivation of RXR in human HepG2 cells assessed as induction of apoE mRNA expression at 10 uM after 8 hrs by qRT-PCR analysis. The gist of the method:
as §3

Activity calls are given as the source filed them. No cut-off for these calls is given here.

As a reminder, the EC50 is the concentration giving half of the maximal effect. Lower therefore signals a more potent agent.

As to `Cc1c2c(n(C[C@H]3CC[C@H](C(=O)O)CC3)c1C)CCC(F)(F)C2`, the EC50 came out at 24 µM in data set [1], 27.1 µM in data set [3] and 50 µM in [5]. In addition, the fold change (FC) in [2] came to 69; in [4], 99; in [6], 18.
Consider `C/C=C/c1ccc2c(c1)[C@@H](C)[C@H](c1ccc(O)cc1)O2`, for which the result in data set [7] was inactive.
Take `Cc1ccc(C)n1C(CC1CCCC1)C(=O)O` (centres undefined): the result in data set [7], in [8] and in data set [9] was inactive.
Turning to `CCC(C)[C@@H]1C(=O)/C(=C(/O)[C@@H]2[C@@H]3[C@H](C)C[C@H](C)C[C@@H]3C=C[C@@H]2[C@]2(C)O[C@H]2C)C(=O)N1C` (some centres undefined), in data set [7], the outcome was inactive.
Consider `CC(C)c1ccc2c(c1)CC[C@H]1[C@](C)(C(=O)O)CCC[C@]21C` [DEHYDROABIETIC ACID], for which the outcome in data set [10], in data set [11], in [12] and in data set [13] was Active. Further, the EC50 in [1], in [3] and in data set [5] was 42 µM each time. The fold change (FC) was found to be 9 in data set [2], 6 in [4] and 6 in [6]. Also, the Activity result in the data set on HepG2 is “Toxic”.
For the compound `Cc1ccc(-n2c(C)c(C)c3c2CCC(F)(F)C3)cc1O`, the EC50 in data set [1] stood at 23.6 µM; in data set [3], 13.9 µM; in data set [5], 27.2 µM. In addition, the fold change (FC) in data set [2] was determined as 26; in data set [4], 30; in data set [6], 11.
For `Cc1c2c(n(-c3ccc(CC(=O)O)cc3)c1C)CCC(F)(F)C2`, the fold change (FC) in data set [2] is 69; in data set [4], 121; in data set [6] it was 44. The outcome in [14] and in data set [15] was Active.
Turning to `Cc1c2c(n(-c3ccc(CCCC(=O)O)cc3)c1C)CCC(F)(F)C2`, the EC50 was found to be 9.1 µM in [1], 2.2 µM in data set [3] and 2.5 µM in data set [5]. In addition, the figures for the fold change (FC) in data set [2], in [4] and in data set [6] were 56, 64 and 7, respectively.
Turning to `CC(C)=C(C)c1ccc(-c2cnc(CCC(=O)O)o2)cc1`, the EC50 was found to be 8 µM in data set [1], 16 µM in data set [3] and 14 µM in [5]. Also, the fold change (FC) in [2] was found to be 2.8; in data set [4] it was 3.2; in [6], 2.
As to `Cc1ccc(C)n1-c1ccc(CCCC(=O)O)cc1`, the EC50 in [1] worked out at 4.3 µM; in [3], 6.6 µM; in data set [5], 24.8 µM. Also, the fold change (FC) in data set [2] is 31; in data set [4] it was 48; in [6], 11.
`C=C[C@@]1(C)CC[C@H]2C(=CC[C@@H]3[C@]2(C)CCC[C@@]3(C)C(=O)O)C1` [ISOPIMARIC ACID]: the result in data set [10], in data set [12] and in data set [13] was Active. Also, the figures for the EC50 in data set [1], in [3] and in [5] were 26 µM, 32 µM and 33 µM, respectively. Further, the fold change (FC) is 13 in [2], 7 in [4] and 7 in data set [6]. Further, the Activity result in the data set on HepG2 was “Toxic”.
Regarding `Cc1ccc(C)n1-c1ccc(SCC(=O)O)cc1`, the EC50 in data set [1] and in [3] was more than 30 µM throughout. Further, the outcome in data set [9] was inactive.

The values above are taken from ChEMBL document CHEMBL4145619, “Computer-Assisted Discovery of Retinoid X Receptor Modulating Natural Products and Isofunctional Mimetics” (J Med Chem, 2018).
